The record followed here is article PMC9393086 (Thrombosis and Haemostasis, 2022).

One test concerns washed human platelets. In words: Light transmission platelet aggregation. Format: cell-based. The following applies: for effect on platelet aggregation induced by 10 µM katacine: pretreatment 5 min, PRT-060318 1 µM, PP2 20 µM. An outline of the steps: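 Platelets came from citrated blood of healthy donors free of antiplatelet drugs for 14 days. They were washed from PRP with 0.2 µg/mL prostacyclin, resuspended in modified Tyrode's buffer pH 7.3 and rested 30 min at RT. Platelets (2 × 10^8/mL) were stirred at 1,200 rpm at 37°C and stimulated with test compound (1–30 µM). Pretreatment was 5 min at 37°C with PP2 20 µM, PRT-060318 1 µM, AYP1 10 µg/mL or 0.1% DMSO. Read-out was light transmission; three independent experiments, mean + SD.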

Another test relates to mouse platelet lysates. Description: Protein tyrosine phosphorylation in mouse platelet lysates. The test is classed as cell-based. The following applies: katacine 10 µM; 4x10^8 platelets/mL.
Test [1] has as its target podoplanin–CLEC-2 interaction (Homo sapiens, UniProt Q9P126). In words: ALPHA screen podoplanin–CLEC-2 interaction assay. The test is classed as binding. An outline of the steps:
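Biotinylated human podoplanin–rabbit Fc (50 nM) plus human CLEC-2 extracellular domain (Ser55–Pro229)–6xHis (250 nM), both expressed in HEK293T and purified, incubated with test compound (vehicle 0.1% v/v DMSO) 30 min at 4°C. Then 40 µg/mL streptavidin donor beads, 30 min at RT in the dark, then 40 µg/mL nickel acceptor beads, 60 min at RT in the dark. ALPHA signal read; false positives excluded by TruHits counter-screen; IC50 from concentration series.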

The test system of a further test is LAT Y200. Description: Phospho-specific immunoblot of platelet lysates, LAT. The following applies: katacine 10 µM, rhodocytin 100 nM; 5 min; 9 µM eptifibatide. The test is classed as cell-based, human. Background: A western blot detects proteins with antibodies after separation by electrophoresis.
The next test concerns Syk Y525/526. In words: Phospho-specific immunoblot of platelet lysates, Syk. Format: cell-based, human. The following applies: katacine 10 µM, rhodocytin 100 nM; 5 min; 9 µM eptifibatide.
In the next test the test system is mouse washed platelets. In words: Mouse platelet aggregation. Format: cell-based. The following applies: katacine 10 µM; 2x10^8 platelets/mL.
In a further test the test system is CLEC-2. Description: Immunoprecipitation of CLEC-2 and 4G10 western blot. The following applies: katacine 10 µM, rhodocytin 100 nM. Format: cell-based, human. The procedure, abridged: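 Platelets (4 × 10^8/mL, 9 µM eptifibatide) were stimulated 5 min at 37°C, stirring at 1,200 rpm, with test compound, rhodocytin or vehicle. Lysis was in NP-40 buffer with protease inhibitors and orthovanadate, pH 7.5. Lysates were precleared on Sepharose, then incubated 30 min with 2 µg anti-CLEC-2 antibody AYP1 and captured for 60 min. Immunoprecipitates were blotted with 4G10; signal was expressed as fold over vehicle.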

A further test deals with FcR γ-chain. In words: FcR γ-chain phosphorylation, western blot of whole cell lysate. Format: cell-based, human. The following applies: katacine 10 µM, CRP 3 µg/mL.

Chain of podoplanin–CLEC-2 interaction (Q9P126 55-229): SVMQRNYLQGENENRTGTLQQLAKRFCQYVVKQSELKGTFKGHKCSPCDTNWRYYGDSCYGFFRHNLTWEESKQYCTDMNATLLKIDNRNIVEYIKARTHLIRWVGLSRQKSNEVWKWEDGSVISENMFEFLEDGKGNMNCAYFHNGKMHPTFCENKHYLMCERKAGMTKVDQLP

In the case of `CC(C)(C)n1nc(-c2ccc(Cl)cc2)c2c(N)ncnc21` [PP2, reference compound], the “effect on platelet aggregation induced by 10 µM katacine” value in the test on washed human platelets is recorded as “completely blocked”.

For the compound `Cc1cccc(Nc2nc(N[C@@H]3CCCC[C@@H]3N)ncc2C(N)=O)c1` [PRT-060318, reference compound], the “effect on platelet aggregation induced by 10 µM katacine” value with washed human platelets is given as “completely blocked”.

The term IC50 denotes the midpoint of a concentration-inhibition curve. Low values mean greater potency, high ones weaker potency. On to `Oc1cc(O)c2c(c1)O[C@H](c1cc(O)c(O)c(O)c1)[C@H](O)[C@H]2c1c(O)cc(O)c2c1O[C@H](c1cc(O)c(O)c(O)c1)[C@H](O)[C@H]2c1c(O)cc(O)c2c1O[C@H](c1cc(O)c(O)c(O)c1)[C@H](O)C2` [katacine, Katacine], for which the “protein tyrosine phosphorylation in mouse platelets” value with mouse platelet lysates is recorded as “did not observe”. The same compound displayed an IC50 in test [1] of 2700 nM. The “increase in phosphorylation of LAT Y200 relative to vehicle” value in the test with LAT Y200 came to 18.8 ± 5.9 fold. Besides, the “increase in phosphorylation of Syk Y525/526 relative to vehicle” value with Syk Y525/526 is recorded as 4.5 ± 0.9 fold. Also, the “platelet aggregation in mouse platelets” value with mouse washed platelets is on record as “did not observe platelet aggregation”. For the same compound, the “increase in phosphorylation levels of CLEC-2 relative to vehicle” value in the test on CLEC-2 was found to be 6.6 ± 4.6 fold. In addition, the “platelet aggregation, concentration–response” value in the test with washed human platelets (at 5 μM and below) was “no response”; in the test with washed human platelets (at 10 and 30 μM), “maximal aggregation”. In addition, the platelet aggregation with washed human platelets (katacine 10 µM, washed platelets 2 × 10^8/mL) turned out to be 77.7 ± 9%. Also, the “phosphorylation of FcR γ-chain” value in the test with FcR γ-chain was “did not stimulate an increase”.

As for `O=C(O)c1cc(O)c2c(c1)[C@H]([C@H]1c3cc(C(=O)O)cc(O)c3C(=O)c3c(O[C@@H]4O[C@H](CO)[C@@H](O)[C@H](O)[C@H]4O)cccc31)c1cccc(O[C@@H]3O[C@H](CO)[C@@H](O)[C@H](O)[C@H]3O)c1C2=O` [sennoside A, Sennoside A], the IC50 in test [1] stood at 1300 nM. Besides, the “effect on platelet aggregation” value in the test with washed human platelets (10 and 30 µM, data not shown) is reported as “no effect”. Moreover, the “effect on the platelet aggregation response to rhodocytin” value with washed human platelets (10 and 30 µM, rhodocytin 100 nM, data not shown) is reported as “no effect”.
